Experimental findings from ChEMBL document CHEMBL4765352, “Discovery of AdipoRon analogues as novel AMPK activators without inhibiting mitochondrial complex I” (Eur J Med Chem, 2020) are described below.

Data set [1] is described as follows: Toxicity in db/db mouse assessed as effect on serum AST level at 100 mg/kg, ig administered for 10 weeks. Type of data set: organism-based. The conditions noted are these: in vivo, po, 1680 h. The gist of the method: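 db/db mice, 5 weeks old, grouped by matching baseline blood glucose and body weight. Dosed intragastrically once daily at 100 mg/kg in 0.5% methylcellulose; vehicle-treated db/db and db/m mice served as controls. Body weight and fasting blood glucose measured weekly. Serum ALT and AST measured after 10 weeks. Data given as mean ± SEM.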

The nature of data set [2]: Induction of cardiac hypertrophy in normal lean C57BL/6 mouse at 100 mg/kg, ig administered for 4 weeks. The note with it: in vivo, po, 672 h. In kind it is organism-based. Summed up:
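Male C57BL/6 mice, 9 weeks old, dosed intragastrically daily for 4 weeks. After saline perfusion, organ weights and tibia length were recorded. Heart pieces were fixed in 4% paraformaldehyde, embedded in paraffin and stained with periodic acid-Schiff to show glycogen.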

The next data set concerns C2C12. The experiment in a line: Activation of AMPK in mouse C2C12 cells assessed as increase in ACC phosphorylation at 10 uM by Western blotting analysis. Type of data set: cell-based. The conditions noted are these: filed as activator, time 0.5-24 hrs, TDE = time-dependent effect. Summed up: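 C2C12 myoblasts differentiated in DMEM with 2% horse serum for 5-7 days until myotubes formed. Treated for 2 h, either at 10 μM or across a concentration range, or at 10 μM over a time course. RIPA lysates (~30 µg protein) blotted for p-AMPK/AMPK and p-ACC/ACC, detected by ECL. The p-AMPK/AMPK ratio is expressed as fold of the DMSO vehicle.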
On the technique in general: Immunoblotting shows a protein as a band on a membrane.

For a further data set, the system named is BEAS-2B. Briefly: Activation of AMPK in human BEAS-2B cells harboring wild type LKB1. In kind it is cell-based. The note with it: filed as activator.
For a further data set, the system named is Huh-7. The experiment in a line: Activation of AMPK in human HuH-7 cells assessed as increase in AMPK phosphorylation at 1 to 20 uM measured after 2 to 12 hrs by Western blotting analysis. Type of data set: cell-based. The note with it: filed as activator, dose 1-20 µM, time 2-12 hrs. The gist of the method:
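HepG2 and HuH-7 cells in medium with 10% FBS and penicillin/streptomycin at 37 °C, 5% CO₂. Treated with a range of concentrations for 2 h, or with 10 μM over a time course. Cells lysed in RIPA buffer with protease/phosphatase inhibitors; ~30 µg protein per lane blotted for p-AMPK, AMPK, p-ACC, ACC, with GAPDH or β-actin as loading control. Detected by ECL.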

Data set [3] can be described thus: Induction of glucose consumption in mouse C2C12 cells at 10 uM measured after 12 hrs by glucose oxidase method (reference value: 100 %). Type of data set: functional. The gist of the method:
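Differentiated C2C12 myotubes were switched to DMEM containing 2.75 g/L glucose and treated for 12 h at 37 °C, with cell-free blank wells as reference. Glucose left in the medium was measured by the GOD-POD method at 570 nm. Consumption was derived by subtraction and expressed as percentage of the DMSO group.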

The structures appear in SMILES notation. Activity calls are given as the source filed them. The calls are words filed in the database; no cut-off is given here.

With `CC(C)(Oc1ccc(Cl)cc1)C(=O)Nc1ccc(OCc2ccc(C#N)cc2)cc1`, the Activity result was “Non-Toxic” in data set [1], “Non-Toxic” in data set [2], “Tde” with C2C12 and 151.8% in data set [3]. Moreover, the result in the data set on BEAS-2B and with Huh-7 was Active.
